How the values were obtained:
[1] = target: Histone deacetylase 1 (Homo sapiens, UniProt Q13547); assay: Inhibition of human full-length recombinant HDAC1 expressed in baculovirus infected Sf9 insect cells using fluorogenic peptide RHKKAc as substrate after 2 hrs
Method in brief: (§1)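 Run by an outside contract lab. IC50 was obtained from 10-point dose-response curves using threefold serial dilutions of compound from the top concentration.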

[2] = target: T1, Protein deacetylase HDAC6 (Homo sapiens, UniProt Q9UBN7); assay: Inhibition of human full-length recombinant HDAC6 expressed in baculovirus infected Sf9 insect cells using fluorogenic peptide RHKKAc as substrate after 2 hrs
T1 sequence (Q9UBN7 whole entry): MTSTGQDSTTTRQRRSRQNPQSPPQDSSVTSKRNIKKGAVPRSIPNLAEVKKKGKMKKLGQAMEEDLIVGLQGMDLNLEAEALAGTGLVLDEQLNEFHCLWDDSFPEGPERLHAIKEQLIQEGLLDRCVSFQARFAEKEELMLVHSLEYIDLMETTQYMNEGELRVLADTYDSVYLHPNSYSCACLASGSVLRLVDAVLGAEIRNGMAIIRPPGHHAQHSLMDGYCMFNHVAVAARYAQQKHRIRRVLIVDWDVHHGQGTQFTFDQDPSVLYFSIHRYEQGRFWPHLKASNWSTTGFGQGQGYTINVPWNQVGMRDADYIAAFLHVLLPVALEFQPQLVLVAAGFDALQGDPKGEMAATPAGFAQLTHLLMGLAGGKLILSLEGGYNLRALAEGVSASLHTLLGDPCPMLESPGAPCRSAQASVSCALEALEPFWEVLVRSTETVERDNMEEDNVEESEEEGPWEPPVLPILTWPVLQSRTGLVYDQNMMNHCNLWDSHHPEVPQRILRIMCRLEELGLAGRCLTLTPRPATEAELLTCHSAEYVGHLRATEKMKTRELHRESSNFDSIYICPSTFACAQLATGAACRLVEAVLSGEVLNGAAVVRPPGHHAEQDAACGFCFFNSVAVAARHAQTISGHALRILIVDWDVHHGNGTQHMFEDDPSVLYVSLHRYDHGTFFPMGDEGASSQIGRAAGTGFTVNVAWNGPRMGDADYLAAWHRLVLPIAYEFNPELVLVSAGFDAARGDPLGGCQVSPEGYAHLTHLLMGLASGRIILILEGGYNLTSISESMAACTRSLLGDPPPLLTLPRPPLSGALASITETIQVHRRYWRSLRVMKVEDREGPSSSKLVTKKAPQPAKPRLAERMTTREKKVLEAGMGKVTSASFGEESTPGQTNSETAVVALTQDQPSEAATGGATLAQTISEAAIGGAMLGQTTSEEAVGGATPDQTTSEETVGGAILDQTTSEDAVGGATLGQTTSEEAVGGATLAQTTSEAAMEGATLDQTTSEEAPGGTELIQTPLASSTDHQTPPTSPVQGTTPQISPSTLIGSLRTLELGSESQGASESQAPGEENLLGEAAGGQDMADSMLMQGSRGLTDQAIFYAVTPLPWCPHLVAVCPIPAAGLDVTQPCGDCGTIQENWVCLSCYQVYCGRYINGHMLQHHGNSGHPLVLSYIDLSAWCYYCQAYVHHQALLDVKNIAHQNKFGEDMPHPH

[3] = target: T2, Histone deacetylase 8 (Homo sapiens, UniProt Q9BY41); assay: Inhibition of human full-length recombinant HDAC8 expressed in baculovirus infected Sf9 insect cells using fluorogenic peptide RHKAcKAc as substrate after 2 hrs
T2 sequence (Q9BY41 whole entry): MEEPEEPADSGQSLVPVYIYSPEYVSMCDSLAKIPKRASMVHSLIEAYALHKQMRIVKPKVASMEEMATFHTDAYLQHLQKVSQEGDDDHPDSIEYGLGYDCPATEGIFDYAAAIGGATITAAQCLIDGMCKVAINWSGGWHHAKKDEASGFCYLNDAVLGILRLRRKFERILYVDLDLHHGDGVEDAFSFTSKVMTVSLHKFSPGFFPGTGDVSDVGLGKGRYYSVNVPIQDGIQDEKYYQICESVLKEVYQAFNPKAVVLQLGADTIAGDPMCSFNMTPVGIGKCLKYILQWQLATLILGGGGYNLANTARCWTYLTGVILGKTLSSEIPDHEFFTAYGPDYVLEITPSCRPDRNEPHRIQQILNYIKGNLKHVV

[4] = target: T3, Histone deacetylase 11 (Homo sapiens, UniProt Q96DB2); assay: Inhibition of human full-length recombinant HDAC11 expressed in baculovirus infected Sf9 insect cells using fluorogenic peptide RHKKAc as substrate after 2 hrs; method in brief: as §1
T3 sequence (Q96DB2 whole entry): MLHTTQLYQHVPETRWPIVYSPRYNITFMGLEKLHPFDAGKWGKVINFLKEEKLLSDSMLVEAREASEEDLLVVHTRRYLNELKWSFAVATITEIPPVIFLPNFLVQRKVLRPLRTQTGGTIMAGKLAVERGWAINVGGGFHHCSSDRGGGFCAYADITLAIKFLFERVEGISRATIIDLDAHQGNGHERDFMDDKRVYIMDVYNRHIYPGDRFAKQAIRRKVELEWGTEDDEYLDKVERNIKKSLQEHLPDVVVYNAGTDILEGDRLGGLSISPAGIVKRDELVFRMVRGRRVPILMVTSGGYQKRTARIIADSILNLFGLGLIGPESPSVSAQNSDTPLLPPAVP

[5] = target: T1, Protein deacetylase HDAC6; assay: Inhibition of human full-length recombinant HDAC6 expressed in baculovirus infected Sf9 insect cells using Boc-Lys (Ac)-AMC as substrate preincubated for 10 mins followed by substrate addition and measured after 30 mins by fluorescence assay
[6] = target: T1, Protein deacetylase HDAC6; assay: Inhibition of human HDAC6 CD2 expressed in Escherichia coli BL21 (RIL) using Boc-Lys (Ac)-AMC as substrate preincubated for 10 mins followed by substrate addition and measured after 30 mins by fluorescence assay
[7] = test system: A549; assay: Cytotoxicity against human A549 cells after 72 hrs by MTT assay; type: functional, cell-based; details: A549, 72 h
Method in brief: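 Human A549 lung cancer cells exposed to serial dilutions of inhibitor at 37 °C for 72 h. Cytotoxicity expressed as IC50.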

[8] = test system: Lewis lung carcinoma cell line; assay: Induction of apoptosis in mouse LL/2 cells assessed as necrotic cells at 10 uM after 24 hrs by Annexin V/propidium iodide staining-based flow cytometric analysis (reference value: 7.3%); type: functional
[9] = test system: Lewis lung carcinoma cell line; assay: Cytotoxicity against mouse LL/2 cells after 72 hrs by MTT assay; type: functional, cell-based
[10] = test system: Lewis lung carcinoma cell line; assay: Cytotoxicity against mouse LL/2 cells at 10 uM after 72 hrs by MTT assay relative to control; type: functional; details: in the assay text read “at 10 nM” for “at 10 uM”
Method in brief: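 Mouse LL/2 cells treated with inhibitor alone or combined with paclitaxel for 3 days. Viability measured by MTT assay relative to untreated control.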

[11] = test system: Lewis lung carcinoma cell line; assay: Induction of alpha tubulin acetylation in mouse LL/2 cells at 10 uM after 24 hrs by Western blot analysis relative to control; type: functional
[12] = test system: Lewis lung carcinoma cell line; assay: Induction of apoptosis in mouse LL/2 cells assessed as viable cells at 10 uM after 24 hrs by Annexin V/propidium iodide staining-based flow cytometric analysis (reference value: 82.3%); type: functional; details: read-out: Activity
[13] = test system: Lewis lung carcinoma cell line; assay: Induction of apoptosis in mouse LL/2 cells assessed as early apoptotic cells at 10 uM after 24 hrs by Annexin V/propidium iodide staining-based flow cytometric analysis (reference value: 1.8%); type: functional
[14] = test system: Lewis lung carcinoma cell line; assay: Induction of apoptosis in mouse LL/2 cells assessed as late apoptotic cells at 10 uM after 24 hrs by Annexin V/propidium iodide staining-based flow cytometric analysis (reference value: 8.7%); type: functional
[15] = test system: A549; assay: Induction of apoptosis in human A549 cells assessed as viable cells at 10 uM after 24 hrs by Annexin V/propidium iodide staining-based flow cytometric analysis (reference value: 96.2%); type: functional; details: A549, 24 h, read-out: Activity
[16] = test system: A549; assay: Induction of apoptosis in human A549 cells assessed as early apoptotic cells at 10 uM after 24 hrs by Annexin V/propidium iodide staining-based flow cytometric analysis (reference value: 1.2%); type: functional
[17] = test system: A549; assay: Induction of apoptosis in human A549 cells assessed as late apoptotic cells at 10 uM after 24 hrs by Annexin V/propidium iodide staining-based flow cytometric analysis (reference value: 1.6%); type: functional
[18] = test system: A549; assay: Induction of apoptosis in human A549 cells assessed as necrotic cells at 10 uM after 24 hrs by Annexin V/propidium iodide staining-based flow cytometric analysis (reference value: 1.1%); type: functional
[19] = AUC (0 to 24 hrs) in C57BL/6 mouse lung at 40 mg/kg, po administered via gavage by LC-MS/MS analysis; type: ADME, organism-based; design: time < 24 hr, dose 40 mg/kg, route oral; details: in vivo
[20] = AUC (0 to 24 hrs) in C57BL/6 mouse liver at 40 mg/kg, po administered via gavage by LC-MS/MS analysis; type: ADME, organism-based; design: dose 40 mg/kg, time < 24 hr, route oral; details: in vivo
[21] = AUC (0 to 24 hrs) in C57BL/6 mouse kidney at 40 mg/kg, po administered via gavage by LC-MS/MS analysis; type: ADME, organism-based; design: time < 24 hr, dose 40 mg/kg, route oral; details: in vivo
[22] = AUC (0 to 24 hrs) in C57BL/6 mouse plasma at 40 mg/kg, po administered via gavage by LC-MS/MS analysis; type: ADME, organism-based; design: time < 24 hr, dose 40 mg/kg, route oral; details: in vivo

Sequence of Histone deacetylase 1 (Q13547 whole entry): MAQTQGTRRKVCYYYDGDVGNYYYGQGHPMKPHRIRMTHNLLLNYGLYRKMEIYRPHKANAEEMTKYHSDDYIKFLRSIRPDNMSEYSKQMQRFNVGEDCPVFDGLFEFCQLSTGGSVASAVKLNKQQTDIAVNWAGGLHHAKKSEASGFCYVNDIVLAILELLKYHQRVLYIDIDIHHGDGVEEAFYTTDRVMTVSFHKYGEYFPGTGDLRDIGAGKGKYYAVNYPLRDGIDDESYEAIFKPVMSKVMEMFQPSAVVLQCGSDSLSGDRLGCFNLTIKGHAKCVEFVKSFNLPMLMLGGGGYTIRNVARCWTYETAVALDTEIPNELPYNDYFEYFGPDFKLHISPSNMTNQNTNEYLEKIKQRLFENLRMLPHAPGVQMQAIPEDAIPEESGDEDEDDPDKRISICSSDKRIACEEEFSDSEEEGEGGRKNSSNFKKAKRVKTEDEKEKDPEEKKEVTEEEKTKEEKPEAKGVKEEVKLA

| SMILES | IC50 [1] | IC50 [2] | IC50 [4] | IC50 [7] | other results |
| --- | --- | --- | --- | --- | --- |
| COc1ccc(CCn2c(=O)c3ccccc3n(Cc3ccc(C(=O)NO)cc3)c2=O)cc1 | 7370 nM | 20 nM | 13800 nM | – | IC50 [3]: 1150 nM |
| O=C(NO)c1ccc(Cn2c(=O)n(CCc3ccccc3)c(=O)c3cccnc32)cc1 | – | 29 nM | – | 2840 nM | Ki [5]: 3.89 nM; Ki [6]: 4.5 nM |
| O=C(NO)c1ccc(Cn2c(=O)n(CCc3ccccc3)c(=O)c3ccc(O)cc32)cc1 | – | 32 nM | – | – | – |
| O=C(NO)c1ccc(Cn2c(=O)n(CCc3ccc(F)cc3)c(=O)c3ccccc32)cc1 | – | – | – | 3650 nM | – |
| O=C(NO)c1cc(Cn2c(=O)n(CCc3ccccc3)c(=O)c3ccccc32)cs1 | > 10000 nM | – | > 10000 nM | – | – |
| O=C(NO)c1ccc(Cn2c(=O)n(CCc3ccc(O)cc3)c(=O)c3ccccc32)cc1 | 9080 nM | 5 nM | 11300 nM | – | IC50 [3]: 845 nM |
| O=C(NO)c1ccc(Cn2c(=O)n(CCc3ccccc3)c(=O)c3cc(F)ccc32)cc1 | – | – | – | 12200 nM | – |
| O=C(NO)c1cccc(Cn2c(=O)n(CCc3ccccc3)c(=O)c3ccccc32)c1 | > 10000 nM | 4630 nM | > 10000 nM | – | – |
| O=C(NO)c1ccc(Cn2c(=O)n(CCc3ccccc3)c(=O)c3ccccc32)s1 | 22900 nM | 20 nM | 19800 nM | 13500 nM | IC50 [3]: 97 nM |
| COc1ccccc1CCn1c(=O)c2ccccc2n(Cc2ccc(C(=O)NO)cc2)c1=O | – | 12 nM | – | 11800 nM | Ki [5]: 2.1 nM; Ki [6]: 2.6 nM |
| O=C(NO)c1ccc(Cn2c(=O)n(CCc3cccc(C(F)(F)F)c3)c(=O)c3ccccc32)cc1 | 12700 nM | 24 nM | – | 6030 nM | IC50 [3]: 1760 nM |
| O=C(NO)c1ccc(Cn2c(=O)n(CCc3ccccc3)c(=O)c3ccc(Cl)cc32)cc1 | – | 22 nM | – | – | – |
| O=C(NO)c1ccc(Cn2c(=O)n(CCc3ccccc3)c(=O)c3ccc(F)cc32)cc1 | – | – | – | 3920 nM | – |
| CC(=O)O[C@H]1C(=O)[C@@]2(C)[C@H]([C@H](OC(=O)c3ccccc3)[C@]3(O)C[C@H](OC(=O)[C@H](O)[C@@H](NC(=O)c4ccccc4)c4ccccc4)C(C)=C1C3(C)C)[C@]1(OC(C)=O)CO[C@@H]1C[C@@H]2O [PACLITAXEL] | – | – | – | – | Activity [8]: 6.9%; IC50 [9]: 10 nM; Activity [10]: 20%; fold change (FC) [11]: 7.28; viability at 10 µM [12]: 73.4%; Activity [13]: 4%; Activity [14]: 15.9%; viability at 10 µM [15]: 94.9%; Activity [16]: 2.9%; Activity [17]: 1.2%; Activity [18]: 1% |
| O=C(CCCCCCNC(=O)c1cnc(N(c2ccccc2)c2ccccc2)nc1)NO [RICOLINOSTAT] | – | – | – | 7700 nM | AUC [19]: 622 ng·h/g; AUC [20]: 1442 ng·h/g; AUC [21]: 2493 ng·h/g; AUC [22]: 308 ng·h/g |
| O=C(CCCCCCC(=O)Nc1ccccc1)NO [VORINOSTAT] | – | – | – | 2240 nM | – |
